Test results from ChEMBL document CHEMBL1157096, “Bioactive metabolites from cultures of basidiomycete Favolaschia tonkinensis” (J Nat Prod, 2010).
In brackets after ≈: the same amount, converted by molar mass.

Experiments:
Candida albicans = assay: Antifungal activity against Candida albicans; type: functional, organism-based
Outline: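 Candida albicans tested by resazurin microplate assay, with IC50 in µg/mL.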

KB = assay: Cytotoxicity against human KB cells by resazurin microplate assay; type: functional, cell-based
Outline: (§1)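 Resazurin microplate assay on KB (oral human epidermoid carcinoma), MCF-7 (human breast cancer) and NCI-H187 (human small-cell lung cancer) cells, with IC50 in µg/mL.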

Vero = assay: Cytotoxicity against african green monkey Vero cells by green fluorescent protein assay; type: cell-based; settings: Chlorocebus sabaeus
Outline: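 Vero (African green monkey kidney fibroblast) cytotoxicity measured by green fluorescent protein (GFP)-based method.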

NCI-H187 = assay: Cytotoxicity against human NCI-H187 cells by resazurin microplate assay; type: functional, cell-based; outline: as §1
Plasmodium falciparum [1] = assay: Antimalarial activity against Plasmodium falciparum K1; type: functional, organism-based
Outline: (§2)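 Plasmodium falciparum strain K1 tested by microculture radioisotope technique, with IC50 in µg/mL.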

MCF7 = assay: Cytotoxicity against human MCF7 cells by resazurin microplate assay; type: functional, cell-based; outline: as §1
Plasmodium falciparum [2] = assay: Antimalarial activity against Plasmodium falciparum K1 assessed as [G-3H]hypoxanthine uptake after 24 hrs by scintillation counting; type: functional, organism-based; settings: K1, 24 h; outline: as §2

| SMILES | IC50 (Candida albicans) [µg/mL] | IC50 (Plasmodium falciparum [1]) [µg/mL] | IC50 (Plasmodium falciparum [2]) [µg/mL] | IC50 (KB) [µg/mL] | IC50 (Vero) [µg/mL] | IC50 (NCI-H187) [µg/mL] | IC50 (MCF7) [µg/mL] |
| --- | --- | --- | --- | --- | --- | --- | --- |
| CO\C=C(C(=O)OC)/C(C)=C(\C=C\c1ccccc1)OC [9-METHOXYSTROBILURIN A] | 0.06 (≈ 0.208 µM) |  | 0.39 (≈ 1.35 µM) | 1.39 (≈ 4.82 µM) | 21.3 (≈ 73.8 µM) | 1.57 (≈ 5.44 µM) | 12.4 (≈ 43.1 µM) |
| C[C@H]1[C@@H](O)O[C@@H]2O[C@@]3(C)CC[C@H]4[C@H](C)CC[C@@H]1[C@@]24OO3 [ARTENIMOL] |  |  | 0.0011 (≈ 0.00387 µM) |  |  |  |  |
| COc1cccc2c1C(=O)c1c(O)c3c(c(O)c1C2=O)C[C@@](O)(C(=O)CO)C[C@@H]3O[C@H]1C[C@H](N)[C@H](O)[C@H](C)O1 [DOXORUBICIN] |  |  |  | 0.25 (≈ 0.46 µM) |  | 0.04 (≈ 0.0736 µM) | 0.57 (≈ 1.05 µM) |
| CO/C=C(/C(=O)OC)[C@H](C)[C@H](/C=C/c1ccc(Cl)c(OC)c1)OC [(-)-OUDEMANSIN B] | 0.89 (≈ 2.51 µM) | 0.4 (≈ 1.13 µM) |  | 0.73 (≈ 2.06 µM) | 14.3 (≈ 40.2 µM) | 0.02 (≈ 0.0564 µM) | 27.8 (≈ 78.5 µM) |
| CO\C=C(C(=O)OC)/C(C)=C(\C=C\c1ccc(Cl)c(OC)c1)OC [9-METHOXYSTROBILURIN B] | 0.22 (≈ 0.624 µM) |  | 0.3 (≈ 0.85 µM) | 5.45 (≈ 15.4 µM) | 7.91 (≈ 22.4 µM) | 0.4 (≈ 1.13 µM) | 4.86 (≈ 13.8 µM) |
| Cc1c2ccncc2c(C)c2c1[nH]c1ccccc12 [ELLIPTECINE] |  |  |  | 0.45 (≈ 1.83 µM) | 1.18 (≈ 4.79 µM) | 0.68 (≈ 2.76 µM) |  |
| CO\C=C(C(=O)OC)/C(C)=C(\C=C\c1ccc2c(c1)OC(C)(C)[C@@H](OCC=C(C)C)CO2)OC | 0.5 (≈ 1.06 µM) |  | 0.03 (≈ 0.0635 µM) | 14.3 (≈ 30.3 µM) | 24 (≈ 50.7 µM) | 0.36 (≈ 0.762 µM) | 15.4 (≈ 32.6 µM) |

Now from value to molecule, other results behind:

| IC50 (Candida albicans) [µg/mL] | IC50 (Plasmodium falciparum [1]) [µg/mL] | IC50 (Plasmodium falciparum [2]) [µg/mL] | SMILES | IC50 (KB) [µg/mL] | IC50 (Vero) [µg/mL] | IC50 (NCI-H187) [µg/mL] | IC50 (MCF7) [µg/mL] |
| --- | --- | --- | --- | --- | --- | --- | --- |
| 0.07 (≈ 0.0758 µM) |  |  | C[C@@H]1[C@H](O)[C@@H](C)/C=C/C=C/C=C/C=C/C=C/C=C/C=C/[C@H](O[C@@H]2O[C@H](C)[C@@H](O)[C@H](N)[C@@H]2O)C[C@@H]2O[C@](O)(C[C@@H](O)C[C@@H](O)[C@H](O)CC[C@@H](O)C[C@@H](O)CC(=O)O[C@H]1C)C[C@H](O)[C@H]2C(=O)O [AMPHOTERICIN B] |  |  |  |  |
| 0.76 (≈ 2.62 µM) | 3 (≈ 10.3 µM) |  | CO/C=C(/C(=O)OC)[C@H](C)[C@H](/C=C/c1ccccc1)OC | 5.48 (≈ 18.9 µM) | 39.2 (≈ 135 µM) | 15.1 (≈ 52 µM) | > 50 |
| > 50 |  | > 10 | O=C(O)c1ccc2c(c1)C=C/C(=C\Cl)CO2 | 0.78 (≈ 3.3 µM) | > 50 | 11.7 (≈ 49.3 µM) | > 50 |
| > 50 |  | > 10 | NC(=O)c1ccc2c(c1)C=C/C(=C\Cl)CO2 | 12.1 (≈ 51.6 µM) | > 50 | > 50 | > 50 |
